This passage reports Tissue distribution and Ratio results from ChEMBL document CHEMBL1122967 (J Med Chem, 1985).

What all share (format): ADME, organism-based
What all share (conditions): in vivo

For data set [1], the system named is Rattus norvegicus. As to the kind of experiment: Distribution of [125I]Iodoclebopride in rest of the brain after intravenous administration in rat after 2hours, expressed as percent dose/gram. The procedure, abridged:
(§1)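 Rats received the radioiodinated ligand intravenously and were killed with ether at 1 h or 2 h (six per time point). Organs and brain regions (striatum, cerebellum, thalamus, rest of brain) were sampled and counted. Uptake was calculated as percent injected dose per gram tissue, reported ± SD. The striatum/cerebellum ratio was taken from the regional uptake values.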

The test system of data set [2] is Rattus norvegicus. As to the kind of experiment: Distribution of [125I]iodoclebopride in blood after intravenous administration in rat after 1hour, expressed as percent dose/gram. The procedure, abridged: as §1
Data set [3] has as its system Rattus norvegicus. Briefly: Distribution of [125I]iodoclebopride in blood after intravenous administration in rat after 2hours, expressed as percent dose/gram. The essentials:
as §1

Data set [4] relates to Rattus norvegicus. Briefly: Distribution of [125I]iodoclebopride in cerebellum after intravenous administration in rat after 1hour, expressed as percent dose/gram. The essentials: as §1
Data set [5] has as its system Rattus norvegicus. Briefly: Distribution of [125I]iodoclebopride in cerebellum after intravenous administration in rat after 2hours, expressed as percent dose/gram. The procedure, abridged: as §1
Data set [6] relates to Rattus norvegicus. As to the kind of experiment: Distribution of [125I]iodoclebopride in heart after intravenous administration in rat after 1hour, expressed as percent dose/gram. The procedure, abridged:
as §1

Data set [7] deals with Rattus norvegicus. Briefly: Distribution of [125I]Iodoclebopride in rest of the brain after intravenous administration in rat after 1hour, expressed as percent dose/gram. The procedure, abridged:
as §1

Data set [8] has as its system Rattus norvegicus. As to the kind of experiment: Distribution of [125I]iodoclebopride in striatum after intravenous administration in rat after 1hour, expressed as percent dose/gram. The procedure, abridged: as §1
In data set [9] the test system is Rattus norvegicus. As to the kind of experiment: Distribution of [125I]iodoclebopride in striatum after intravenous administration in rat after 2hours, expressed as percent dose/gram. The essentials:
as §1

For data set [10], the system named is Rattus norvegicus. Briefly: Distribution of [125I]iodoclebopride in thalamus after intravenous administration in rat after 1hour, expressed as percent dose/gram. The procedure, abridged:
as §1

The subject of data set [11] is Rattus norvegicus. As to the kind of experiment: Distribution of [125I]iodoclebopride in thalamus after intravenous administration in rat after 2hours, expressed as percent dose/gram. The essentials: as §1
Data set [12] is filed under the species Rattus norvegicus. As to the kind of experiment: Ratio of striatum/cerebellum distribution in rat after 1 hr. The essentials: as §1
The species entered for data set [13] is Rattus norvegicus. Briefly: Ratio of striatum/cerebellum distribution in rat after 2 hr. The procedure, abridged:
as §1

Data set [14] deals with Rattus norvegicus. Briefly: Distribution of [125I]iodoclebopride in heart after intravenous administration in rat after 2hours, expressed as percent dose/gram. The procedure, abridged: as §1
In data set [15] the test system is Rattus norvegicus. As to the kind of experiment: Distribution of [125I]-AC in cerebellum after intravenous administration in rat after 2hours, expressed as percent dose/gram. The procedure, abridged: as §1
For data set [16], the system named is Rattus norvegicus. As to the kind of experiment: Distribution of [125I]AC in heart after intravenous administration in rat after 1hour, expressed as percent dose/gram. The procedure, abridged: as §1
In data set [17] the test system is Rattus norvegicus. Briefly: Distribution of [125I]-AC in heart after intravenous administration in rat after 2hours, expressed as percent dose/gram. The essentials: as §1
The subject of data set [18] is Rattus norvegicus. Briefly: Distribution of [125I]AC in rest of the brain after intravenous administration in rat after 1hour, expressed as percent dose/gram. The essentials:
as §1

Data set [19] has as its system Rattus norvegicus. As to the kind of experiment: Distribution of [125I]AC in rest of the brain after intravenous administration in rat after 2hours, expressed as percent dose/gram. The procedure, abridged:
as §1

In data set [20] the test system is Rattus norvegicus. As to the kind of experiment: Distribution of [125I]AC in striatum after intravenous administration in rat after 1hour, expressed as percent dose/gram. The procedure, abridged: as §1
Data set [21] concerns Rattus norvegicus. Briefly: Distribution of [125I]-AC in thalamus after intravenous administration in rat after 1hour, expressed as percent dose/gram. The essentials: as §1
In data set [22] the test system is Rattus norvegicus. As to the kind of experiment: Distribution of [125I]AC in thalamus after intravenous administration in rat after 2hours, expressed as percent dose/gram. The procedure, abridged: as §1
For data set [23], the system named is Rattus norvegicus. Briefly: Distribution of [125I]AC in blood after intravenous administration in rat after 1hour, expressed as percent dose/gram. The essentials: as §1
The subject of data set [24] is Rattus norvegicus. As to the kind of experiment: Distribution of [125I]-AC in blood after intravenous administration in rat after 2hours, expressed as percent dose/gram. The essentials: as §1
For data set [25], the system named is Rattus norvegicus. Briefly: Distribution of [125I]AC in cerebellum after intravenous administration in rat after 1hour, expressed as percent dose/gram. The procedure, abridged:
as §1

For data set [26], the system named is Rattus norvegicus. Briefly: Distribution of [125I]AC in striatum after intravenous administration in rat after 2hours, expressed as percent dose/gram. The essentials:
as §1

Turning to `COc1cc(N=[N+]=[N-])c(I)cc1C(=O)NC1CCN(Cc2ccccc2)CC1` [IODOAZIDOCLEBOPRIDE], the Tissue distribution with Rattus norvegicus [1] stood at 0.73%; in the data set with Rattus norvegicus [2], 0.32%; with Rattus norvegicus [3] it was 0.34%; in the data set on Rattus norvegicus [4] it was 1.13%; in the data set with Rattus norvegicus [5], 1.06%; with Rattus norvegicus [6] it was 1.61%. For the same molecule, the Tissue distribution in the data set with Rattus norvegicus [7] turned out to be 0.78%; in the data set on Rattus norvegicus [8] it was 2.52%; with Rattus norvegicus [9], 2.52%; in the data set with Rattus norvegicus [10], 1.25%; with Rattus norvegicus [11], 1.12%; in the data set on Rattus norvegicus [14] it was 1.34%. Also, the Ratio was 2.23 in the data set filed under Rattus norvegicus [12] and 2.37 in the data set listed under Rattus norvegicus [13].
For the molecule `COc1cc(N)c(I)cc1C(=O)NC1CCN(Cc2ccccc2)CC1`, the Tissue distribution with Rattus norvegicus [15] worked out at 0.23%; with Rattus norvegicus [16], 0.35%; in the data set with Rattus norvegicus [17] it was 0.3%; in the data set with Rattus norvegicus [18], 0.18%; in the data set on Rattus norvegicus [19] it was 0.16%; with Rattus norvegicus [20], 0.5%. In addition, the Tissue distribution in the data set on Rattus norvegicus [21] worked out at 0.27%; with Rattus norvegicus [22] it was 0.22%; with Rattus norvegicus [23], 0.33%; with Rattus norvegicus [24] it was 0.29%; in the data set with Rattus norvegicus [25], 0.26%; in the data set with Rattus norvegicus [26], 0.38%. For the same molecule, the Ratio turned out to be 1.92 in the data set filed under Rattus norvegicus [12] and 1.65 in the data set listed under Rattus norvegicus [13].
